Test results as given in ChEMBL document CHEMBL1124326, “Synthesis and P-388 antitumor properties of the four diastereomeric 1-hydroxy-3,4-diaminocyclohexane-Cl2PtII complexes” (J Med Chem, 1989).
Where “and” joins values, the source holds several entries; their conditions need not be identical. Equal entries are not always repeated.

Columns and labels:
Type in all cases: functional, organism-based
Mus musculus [1] = experiment: Antineoplastic activity in P-388-tumor cell infected CDF1 mice, administered intraperitoneally at a dose (10 mg/kg), calculated as Median survival time (MST)
Procedure, shortened: (§1)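 P-388 leukaemia cells (1 × 10^6 per animal) implanted into the peritoneal cavity of CDF1 recipient mice. Drug reconstituted in 0.3% Klucel and given ip on a day 1 schedule. Survival checked daily for at least 30 days; survival time expressed as percent treated/control (T/C).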

Mus musculus [2] = experiment: Antineoplastic activity in P-388-infected CDF1 mice, administered intraperitoneally at a dose (10 mg/kg), calculated as Percent treated /control (T/C).; procedure, shortened: as §1
Mus musculus [3] = experiment: Antineoplastic activity in P-388-tumor cell infected CDF1 mice, administered intraperitoneally at a dose (1.5 mg/kg), calculated as Median survival time (MST); procedure, shortened: as §1
Mus musculus [4] = experiment: Antineoplastic activity in P-388-tumor cell infected CDF1 mice, administered intraperitoneally at a dose (3mg/kg), calculated as Median survival time (MST); procedure, shortened: as §1
Mus musculus [5] = experiment: Antineoplastic activity in P-388-infected CDF1 mice, administered intraperitoneally at a dose (1.5 mg/kg), calculated as Percent treated /control (T/C).; procedure, shortened: as §1
Mus musculus [6] = experiment: Antineoplastic activity in P-388-infected CDF1 mice, administered intraperitoneally at a dose (3mg/kg), calculated as Percent treated /control (T/C).; procedure, shortened: as §1
Mus musculus [7] = experiment: Antineoplastic activity in P-388-infected CDF1 mice, administered intraperitoneally at a dose (6 mg/kg), calculated as Percent treated /control (T/C).; procedure, shortened: as §1
Mus musculus [8] = experiment: Antineoplastic activity in P-388-tumor cell infected CDF1 mice, administered intraperitoneally at a dose (6 mg/kg), calculated as Median survival time (MST); procedure, shortened: as §1

Row | Substance | MST (Mus musculus [1]) | T/C (Mus musculus [2]) | MST (Mus musculus [3]) [days] | MST (Mus musculus [4]) [days] | T/C (Mus musculus [5]) [%] | T/C (Mus musculus [6]) [%] | T/C (Mus musculus [7]) [%] | MST (Mus musculus [8]) [days]
1 | 1-Hydroxy-3,4-diaminocyclohexane-Cl2-Platinum II Complex | 15.8 days and 13.8 days | 161% and 141% | – | – | – | – | – | –
2 | CISPLATIN | – | – | 15.5 | 18.5 | 158 | 188 | 249 | 24.5
